# Paper PMC4377161 (Molecular cancer therapeutics, 2014)
# “Also recorded” adds a separate entry of the source.
# Columns and labels:
# MAPK pathway = assay: Western blot of pathway signaling, MAPK; format: cell-based, human; conditions: 3 to 6 µmol/L for 3 to 24 hours, UACC 903 and 1205 Lu
# In short: (§1)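 1.5×10^6 melanoma cells plated in 100 mm dishes. After 48 h, treated with 3–6 µmol/L test compound for 3 to 24 h, then lysed in RIPA and immunoblotted with ECL detection; α-enolase as loading control. Probes: MAPK, phospho-Erk1/2 (Thr202/Tyr204) and total Erk1/2; PI3K/Akt, phospho-Akt (Ser473), total Akt, phospho-PRAS40 (Thr246), phospho-p70S6K (Thr389); STAT3, phospho-Stat3 (Tyr705), total Stat3.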
# MDA-MB-231 = assay: MTS cell viability, MDA-MB-231 breast cancer; format: cell-based; conditions: read-out: IC50, Other cancer types, 24 h
# In short: (§2)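 Cells kept in DMEM with 1% Glutamax and 10% FBS at 37°C, 5% CO2. Seeded at 5×10^3 cells/well in 96-well plates and grown before treatment. Treated with DMSO vehicle or 0.62 to 40 µmol/L test compound for 24, 48 or 72 h. Viability read by MTS. IC50 per cell line derived from three independent experiments by curve fitting.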
# [1] = system: UACC 903 xenografted melanoma tumors; assay: Xenograft tumor growth, UACC 903; format: in vivo, Athymic Nude-Foxn1nu mice; conditions: UACC 903 xenograft, 5–7.5 mg/kg i.p. daily, versus DMSO vehicle control
# In short: (§3)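 Female Athymic Nude-Foxn1nu mice, 3–4 weeks old, injected s.c. above both rib cages with 1×10^6 UACC 903 or 1205 Lu cells in 0.2 mL DMEM with 10% FBS and 1% Glutamax. At day 6, with 50–75 mm3 tumors, mice randomized (5 mice/group, 2 tumors/mouse). Dosed i.p. daily for 3–4 weeks with DMSO vehicle or […] test compound, depending on cell line. Tumor size and body weight measured every 2 days.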
# melanoma cells = assay: MTS cell viability, melanoma cell lines; format: cell-based, human
# In short: (§4)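 Melanoma lines (WM35, SbCl2, WM115, WM278.1, SK-MEL-24, 1205 Lu, UACC 903) and normal cells (FOM103 melanocytes, FF2441 fibroblasts, foreskin keratinocytes) seeded at 5×10^3 cells/well in 96-well plates. Exposed to DMSO vehicle or 0.62–40 µmol/L test compound for 24, 48 or 72 h, then MTS read. IC50 from three independent experiments per line, averaged across each group.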
# cannabinoid receptor CB1 = conditions: cited from earlier work
# Toxicity assessment = format: in vivo; conditions: Swiss Webster mice; for blood markers of major organ function (ALP, ALT, AST, CK, CREA, GLU): 10 mg/kg i.p. daily
# In short: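 Swiss Webster mice (n=5) given 5 or 10 mg/kg test compound i.p. daily for 22 days and weighed daily. At termination, blood taken by cardiac puncture into lithium heparin serum separator tubes for ALP, ALT, AST, CK, creatinine and glucose. On day 22 liver, spleen, kidney, intestine, lung and heart were formalin-fixed, paraffin-embedded, H&E stained and examined microscopically.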
# LNCap = assay: MTS cell viability, LNCap prostate cancer; format: cell-based; conditions: read-out: IC50, Other cancer types, 24 h
# In short: as §2
# PI3K/Akt pathway = assay: Western blot of pathway signaling, PI3K/Akt; format: cell-based, human; conditions: 3 to 6 µmol/L for 3 to 24 hours, UACC 903 and 1205 Lu
# In short: as §1
# UACC 903 melanoma cells = assay: Natural product library NPL-480 primary screen, MTS; format: cell-based, human; conditions: 5 µmol/L, 24 hours, UACC 903, MTS
# In short: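 UACC 903 cells plated at 5×10^3 per well in 96-well plates for 24 h. Each library compound, from 10 mM DMSO stocks, added at 5 µmol/L final for 24 h. Viability read by MTS. Screen run three times and averaged.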
# STAT3 pathway = assay: Western blot of pathway signaling, STAT3; format: cell-based, human; conditions: UACC 903 and 1205 Lu
# In short: as §1
# G-protein activity = conditions: cited from earlier work
# normal cells = assay: MTS cell viability, normal cells; format: cell-based, human; conditions: read-out: average IC50, normal cells; average over normal cells
# In short: as §4
# HT-29 = assay: MTS cell viability, HT-29 colon cancer; format: cell-based; conditions: read-out: IC50, Other cancer types, 24 h
# In short: as §2
# MiA PaCa-2 = assay: MTS cell viability, MiA PaCa-2 pancreas cancer; format: cell-based; conditions: read-out: IC50, Other cancer types, 24 h
# In short: as §2
# HT-1080 = assay: MTS cell viability, HT-1080 fibrosarcoma; format: cell-based; conditions: read-out: IC50, Other cancer types, 24 h
# In short: as §2
# [2] = system: UACC 903 and 1205 Lu cells; assay: Cell cycle analysis, propidium iodide FACS; format: cell-based, human; conditions: 24 hours leelamine treatment, propidium iodide stained UACC 903 and 1205 Lu cells
# [3] = system: preexisting xenografted melanoma tumors; assay: Xenograft tumor growth and body weight, UACC 903 or 1205 Lu; format: in vivo, Athymic Nude-Foxn1nu mice
# In short: as §3
# SW-480 = assay: MTS cell viability, SW-480 colon cancer; format: cell-based; conditions: read-out: IC50, Other cancer types, 24 h
# In short: as §2
# UACC 903 tumors = assay: Size and time matched tumors, Ki-67 immunohistochemistry; format: in vivo, nude mice; conditions: day 11, UACC 903 tumors, 7.5 mg/kg i.p. daily from day 6
# In short: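 Nude mice injected s.c. with 2.5×10^6 UACC 903 cells. From day 6, dosed i.p. daily to day 15 with DMSO vehicle or 7.5 mg/kg test compound. Size- and time-matched tumors harvested at days 11, 13 and 15 and immunostained with mouse anti-human Ki-67. Positive cells scored as % of total cells, ≥6 tumors, 4–6 fields each.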
# HCT-116 = assay: MTS cell viability, HCT-116 colon cancer; format: cell-based; conditions: read-out: IC50, Other cancer types, 24 h
# In short: as §2
# [4] = system: 1205 Lu xenografted melanoma tumors; assay: Xenograft tumor growth, 1205 Lu; format: in vivo, Athymic Nude-Foxn1nu mice; conditions: 1205 Lu xenograft, 5–7.5 mg/kg i.p. daily, versus DMSO vehicle control
# In short: as §3
# A-549 = assay: MTS cell viability, A-549 lung cancer; format: cell-based; conditions: read-out: IC50, Other cancer types, 24 h
# In short: as §2
# PC-3 = assay: MTS cell viability, PC-3 prostate cancer; format: cell-based; conditions: read-out: IC50, Other cancer types, 24 h
# In short: as §2
# pStat3 (Tyr705) = assay: Western blot of size and time matched tumor lysates, pStat3; format: in vivo, nude mice; conditions: days 11, 13 and 15, 7.5 mg/kg i.p. daily from day 6, versus DMSO
# In short: (§5)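 Same size- and time-matched UACC 903 s.c. tumors in nude mice: 7.5 mg/kg test compound or DMSO vehicle given i.p. daily from day 6. Lysates from tumors harvested at days 11, 13 and 15 immunoblotted for pAkt (Ser473) or pStat3 (Tyr705), compared with vehicle-treated tumors.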
# MCF-7 = assay: MTS cell viability, MCF-7 breast cancer; format: cell-based; conditions: read-out: IC50, Other cancer types, 24 h
# In short: as §2
# pAkt (Ser473) = assay: Western blot of size and time matched tumor lysates, pAkt; format: in vivo, nude mice; conditions: days 11, 13 and 15, 7.5 mg/kg i.p. daily from day 6, versus DMSO
# In short: as §5
# [5] = system: UACC 903 and 1205 Lu cells; assay: Apo-ONE caspase-3/7 apoptosis assay; format: cell-based, human; conditions: longer exposure
# [6] = system: mutant V600EB-Raf melanoma; conditions: cited from earlier work
structure (smiles),measurement,setting,value
"CC(C)c1ccc2c(c1)CC[C@H]1[C@](C)(CN)CCC[C@]21C [leelamine, Dehydroabietylamine]",signaling through MAPK pathway,MAPK pathway,Decreased signaling
same,IC50,MDA-MB-231,5.82 ± 0.87 µM
same,reduction of tumor volume,[1],61%
same,fold more effective at inhibiting cultured melanoma cell survival than normal cells,"melanoma cells; melanoma cells versus normal cells, average",4.5 fold
same,IC50,"melanoma cells; read-out: average IC50, cultured melanoma cells, average over melanoma cells",2 µM
same,binding to the cannabinoid receptor CB1,cannabinoid receptor CB1,weakly binding
same,"blood markers of major organ function (ALP, ALT, AST, CK, CREA, GLU)","Toxicity assessment; after 22 days, 10 mg/kg",No significant differences; also recorded: negligible toxicity
same,"blood markers of major organ function (ALP, ALT, AST, CK, CREA, GLU)","Toxicity assessment; after 22 days, listed as Leelamine, 10 mg/kg",without affecting
same,histological examination of H&E stained vital organ sections (cellular morphology or overall structure),"Toxicity assessment; 10 mg/kg, after 22 days, liver, spleen, kidney, intestine, lung, heart, 10 mg/kg",no change; also recorded: no differences
same,body weights,"Toxicity assessment; 5 or 10 mg/kg i.p. daily, 22 days",No significant difference
same,IC50,LNCap,10.9 ± 0.23 µM
same,signaling through PI3K pathway,PI3K/Akt pathway,Decreased signaling
same,decrease in cell viability,UACC 903 melanoma cells,approximately 95%
same,signaling through STAT3 pathway,STAT3 pathway; 3 to 6 µmol/L for 3 to 24 hours,Decreased signaling
same,time from which inhibition of STAT3 pathway occurred,STAT3 pathway; 3 to 6 µmol/L,≥ 12 h
same,stimulation of G-protein activity,G-protein activity,not stimulating
same,IC50,normal cells,9.3 µM
same,IC50,HT-29,5.95 ± 1.23 µM
same,IC50,MiA PaCa-2,4.69 ± 0.37 µM
same,IC50,HT-1080,4.01 ± 0.27 µM
same,cell cycle distribution,[2],"increase in the sub-G0/G1 and G0/G1 cell populations, with a corresponding decrease in the S-phase population"
same,"inhibition of growth of preexisting xenografted melanoma tumors, average","[3]; average of UACC 903 and 1205 Lu xenografts, i.p. daily for 3 to 4 weeks",60%
same,animal body weight,"[3]; xenograft-bearing nude mice, leelamine i.p. daily versus DMSO control",no significant differences
same,IC50,SW-480,1.55 ± 0.33 µM
same,reduction in proliferating cells (Ki-67),UACC 903 tumors,50%
same,IC50,HCT-116,4.8 ± 0.5 µM
same,reduction of tumor volume,[4],57%
same,IC50,A-549,8.81 ± 0.82 µM
same,IC50,PC-3,5.41 ± 2.6 µM
same,pStat3 (Tyr705) in tumor lysates,pStat3 (Tyr705),decreased; also recorded: inhibition
same,IC50,MCF-7,7.12 ± 1.3 µM
same,active pAkt (Ser473) in tumor lysates,pAkt (Ser473),decreased; also recorded: inhibition
same,increase in apoptosis,[5],600%
CCCS(=O)(=O)Nc1ccc(F)c(C(=O)c2c[nH]c3ncc(-c4ccc(Cl)cc4)cc23)c1F [Zelboraf],progression-free survival,[6],6.2 months
same,partial or complete anti-tumor response rate,"[6]; patients having mutant V600EB-Raf, first 2-month treatment cycle",approximately 80%
